Results gathered from unrelated publications.
Lines come from different studies, so protocols differ.
MET Y1235D: Hepatocyte growth factor receptor (MET, Homo sapiens, UniProt P08581, Y1235D)
MET: Hepatocyte growth factor receptor (MET, Homo sapiens, UniProt P08581)
MET M1250T: Hepatocyte growth factor receptor (MET, Homo sapiens, UniProt P08581, M1250T)

N[C@@H]1CCN(c2nccc(-c3cnn4ncccc34)n2)C1  remaining binding (MET Y1235D; binding; 1 µM): 100%
COc1cnc(Nc2cccc(S(N)(=O)=O)c2)nc1N1CCN(c2ccccc2)CC1  remaining binding (MET; binding, competition with immobilised ligand; 1 µM): 100%
Cc1nc(N2CC[C@@H](O)C2)ncc1-c1cc(C(F)(F)F)cc2[nH]ncc12  remaining binding (MET; cell-free assay, competition with immobilised ligand; 1 µM): 100%
C[C@H]1CCN(c2nccc(-c3cnn4ncccc34)n2)C1  remaining binding (MET M1250T; binding; 1 µM): 50%
O=C(NCCCN1CCOCC1)c1ccc(Nc2ncc(Cl)c(-c3ccc(Cl)s3)n2)cc1  remaining binding (MET; binding, competition with immobilised ligand; 1 µM): 37%
F[C@@H]1CCN(c2nccc(-c3cnn4ncccc34)n2)C1  remaining binding (MET M1250T; binding; 1 µM): 100%
O=C(Nc1c[nH]nc1C(=O)NC1CCNCC1)c1cc(F)cc(F)c1  remaining binding (MET; binding, competition with immobilised ligand; 1 µM): 94%
c1cnn2ncc(-c3ccnc(N4CCC45COC5)n3)c2c1  remaining binding (MET; binding; 1 µM): 83%
NS(=O)(=O)c1cc(NC(=O)Cc2ccccc2)ccc1Oc1cccc(Cl)c1  remaining binding (MET; cell-free assay, competition with immobilised ligand; 1 µM): 91%
Cc1cnc(Nc2ccc(C(=O)N3CCC(N4CCCC4)CC3)cc2)nc1-c1cc2ccccc2s1  remaining binding (MET Y1235D; binding, competition with immobilised ligand; 1 µM): 72%
CNC(=O)Nc1ccc2c(c1)CC[C@@]21OC(=O)N(CC(=O)N(Cc2ccc(F)cc2)[C@@H](C)C(F)(F)F)C1=O  remaining binding (MET Y1235D; cell-free assay, competition with immobilised ligand; 1 µM): 81%
O=C(c1ccc(Nc2ncc(Cl)c(-c3cc4ccccc4s3)n2)cc1)N1CCC(N2CCCC2)CC1  remaining binding (MET Y1235D; binding, competition with immobilised ligand; 1 µM): 44%
CCN1CCN(Cc2ccc(C(=O)Nc3ccc(C)c(Oc4ccc5c(c4)CC(=O)N5)c3)cc2C(F)(F)F)CC1  remaining binding (MET Y1235D; binding, competition with immobilised ligand; 1 µM): 100%
c1cncc(-c2cccc(Nc3nccc(NC4CCCCC4)n3)c2)c1  remaining binding (MET; binding, competition with immobilised ligand; 10 µM): 43%
CO[C@@H](C)c1c(Nc2ccc([C@@H](N(C)C(=O)C3CCS(=O)(=O)CC3)C(F)(F)F)cc2)cnc2cc(Cl)nn12  remaining binding (MET M1250T; cell-free assay, competition with immobilised ligand; 1 µM): 100%
CN(C)c1ncc(F)c(-c2cnn3ncccc23)n1  remaining binding (MET M1250T; binding; 1 µM): 100%
Cc1c(NC(=O)c2cc(C(N)=O)nc3cc(F)ccc23)c(C(F)(F)F)nn1Cc1ccc(C(C)(C)C)cc1  remaining binding (MET Y1235D; cell-free assay, competition with immobilised ligand; 1 µM): 84%
COc1ncc2cc3ccccc3nc2c1C#N  remaining binding (MET; cell-free assay, competition with immobilised ligand; 5 µM): 91%
COc1ccnn2ncc(-c3ccnc(N(C)C)n3)c12  remaining binding (MET; binding; 1 µM): 92%
O=C(O)[C@H]1[C@H](Cn2nnc3ccccc3c2=O)CC[C@@H]1C(=O)c1ccc(OCCC2CCOCC2)cc1  remaining binding (MET Y1235D; cell-free assay, competition with immobilised ligand; 1 µM): 100%
Cc1cnn2ncc(-c3ccnc(N(C)C)n3)c2c1  remaining binding (MET M1250T; binding; 1 µM): 61%
CCS(=O)(=O)c1cc2cc(C[C@](O)(CC(C)(C)c3ccc(F)cc3C(N)=O)C(F)(F)F)[nH]c2cn1  remaining binding (MET; cell-free assay, competition with immobilised ligand; 1 µM): 98%
